The test system of assay [1] is Cricetinae gen. sp. As to the kind of experiment: Activity of compound the was expressed as ratio of active hamster tracheal organ cultures(TOC) to the total cultures at 10e-10 M concentration; 3/7. It counts as functional, Cricetulus griseus, Trachea. The method, boiled down: (§1)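 Tracheal organ cultures came from vitamin A-deficient hamsters. Each culture was scored for reversal of keratinization and reported as active cultures out of total cultures at each retinoid concentration tested (10⁻⁸ to 10⁻¹² M). The protocol followed earlier published methods.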

Assay [2] deals with Cricetinae gen. sp. As to the kind of experiment: Activity of compound the was expressed as ratio of active hamster tracheal organ cultures(TOC) to the total cultures at 10e-9 M concentration; 4/7. It counts as functional, Cricetulus griseus, Trachea. The essentials: as §1
The subject of assay [3] is Cricetinae gen. sp. As to the kind of experiment: Molarity required to effect reversal of keratinization in 50% of cultures. The class given is functional, Cricetulus griseus.
Assay [4] has as its system Cricetinae gen. sp. Put plainly: Activity of compound the was expressed as ratio of active hamster tracheal organ cultures(TOC) to the total cultures at 10e-8 M concentration; 6/7. The class given is functional, Cricetulus griseus, Trachea. The method, boiled down: as §1
Assay [5] addresses T1, Ornithine decarboxylase (Mus musculus) (UniProt P00860).
T1 sequence (whole entry): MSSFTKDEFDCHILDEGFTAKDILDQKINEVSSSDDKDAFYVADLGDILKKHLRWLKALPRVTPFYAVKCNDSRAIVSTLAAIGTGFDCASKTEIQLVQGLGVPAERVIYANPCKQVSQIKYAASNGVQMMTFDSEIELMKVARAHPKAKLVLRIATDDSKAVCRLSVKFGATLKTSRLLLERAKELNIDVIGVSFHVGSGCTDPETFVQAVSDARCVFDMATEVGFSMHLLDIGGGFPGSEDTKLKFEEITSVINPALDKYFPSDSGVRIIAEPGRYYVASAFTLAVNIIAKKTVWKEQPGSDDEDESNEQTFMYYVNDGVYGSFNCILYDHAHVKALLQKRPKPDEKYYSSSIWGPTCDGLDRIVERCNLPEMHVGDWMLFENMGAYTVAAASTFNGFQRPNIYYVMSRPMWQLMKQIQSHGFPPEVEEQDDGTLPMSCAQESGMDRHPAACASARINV
As to the kind of experiment: Inhibition of the induction of ornithine decarboxylase in mouse epidermis by the tumor promoter 12-O-tetradecanoylphorbol-13-acetate (ODC) at dose 1.7 nmol.

Assay [6] has as its target T1, Ornithine decarboxylase (Mus musculus). Put plainly: Inhibition of the induction of ornithine decarboxylase in mouse epidermis by the tumor promoter 12-O-tetradecanoylphorbol-13-acetate (ODC) at dose 17 nmol.
In assay [7] the test system is Cricetinae gen. sp. Put plainly: Activity of compound the was expressed as ratio of active hamster tracheal organ cultures(TOC) to the total cultures at 10e-10 M concentration; 4/13. The class given is functional, Cricetulus griseus, Trachea. The method, boiled down: as §1
Assay [8] has as its system Cricetinae gen. sp. As to the kind of experiment: Activity of compound the was expressed as ratio of active hamster tracheal organ cultures(TOC) to the total cultures at 10e-8 M concentration; 7/7. It counts as functional, Cricetulus griseus, Trachea. The following applies: at 0.01 µM.
Assay [9] concerns Cricetinae gen. sp. As to the kind of experiment: Activity of compound the was expressed as ratio of active hamster tracheal organ cultures(TOC) to the total cultures at 10e-9 M concentration; 7/7. It counts as functional, Cricetulus griseus, Trachea. The method, boiled down:
as §1

For assay [10], the species on record is Mus musculus. As to the kind of experiment: Tested for relative activity in a 20-week anti-papilloma experiment in female CD-1 mice at dose 170 nmol. It counts as functional. The method, boiled down: (§2)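 Female Charles River CD-1 mice, 8 weeks old, in random groups of 25–30, were shaved 2 days before initiation with 200 nmol DMBA in acetone on the back. From 2 weeks on, 8.5 nmol TPA was applied twice weekly for 20 weeks. Retinoid in 0.2 mL acetone, or acetone alone for controls, was given 1 h before each TPA dose. Papillomas were counted weekly, and mean papillomas per mouse were compared with controls at 20 weeks.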

Assay [11] is filed under the species Mus musculus. Put plainly: Tested for relative activity in a 20-week anti-papilloma experiment in female CD-1 mice at dose 17 nmol. It counts as functional. The essentials: as §2
For assay [12], the species on record is Mus musculus. Put plainly: Percent decrease in average number of papillomas at dose 170 nmol. It counts as functional. The essentials: as §2
The species named for assay [13] is Mus musculus. Put plainly: Percent decrease in average number of papillomas at dose 17 nmol. It counts as functional. The method, boiled down: as §2
A short description of assay [14]: Mortality range in days at dose 200 umol/kg day. It counts as functional, Mus musculus. The method, boiled down:
(§3)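 Adult female Swiss mice (20–25 g) had chow and water ad libitum. The retinoid was homogenized as a suspension in aqueous 8% Cremophor EL plus 10% propylene glycol. It was given ip as 10 weekday injections over 14 days. Controls received vehicle alone. Survivors were weighed on days 1, 5, 10 and 15, and dates of death were recorded. Survival was scored at days 8 and 15.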

Assay [15] can be described thus: Mortality range in days at dose 300 umol/kg day; 12-15. It counts as functional, Mus musculus. The method, boiled down:
as §3

A short description of assay [16]: Mortality range in days at dose 600 umol/kg day; 7-10. The class given is functional, Mus musculus. The essentials: as §3
A short description of assay [17]: Percent survivors at dose 100 umol/kg day. The class given is functional, Mus musculus. The essentials: as §3
Assay [18] can be described thus: Percent survivors at dose 200 umol/kg day. The class given is functional, Mus musculus. The method, boiled down:
as §3

The nature of assay [19]: Percent survivors at dose 300 umol/kg day. The class given is functional, Mus musculus. The essentials: as §3
A short description of assay [20]: Percent survivors at dose 30 umol/kg day. It counts as functional, Mus musculus. The method, boiled down: as §3
Assay [21] in a line: Percent survivors at dose 600 umol/kg day. The class given is functional, Mus musculus. The method, boiled down: as §3
For assay [22], the system named is Cricetinae gen. sp. Put plainly: Activity of compound the was expressed as ratio of active hamster tracheal organ cultures(TOC) to the total cultures at 10e-10 M concentration; 1/6. The class given is functional, Cricetulus griseus, Trachea. The method, boiled down:
as §1

Assay [23] relates to Cricetinae gen. sp. As to the kind of experiment: Activity of compound the was expressed as ratio of active hamster tracheal organ cultures(TOC) to the total cultures at 10e-8 M concentration; 4/7. The class given is functional, Cricetulus griseus, Trachea. The method, boiled down: as §1
In assay [24] the test system is Cricetinae gen. sp. Put plainly: Activity of compound the was expressed as ratio of active hamster tracheal organ cultures(TOC) to the total cultures at 10e-9 M concentration; 3/7. The class given is functional, Cricetulus griseus, Trachea. The essentials:
as §1

Assay [25] addresses T1, Ornithine decarboxylase (Mus musculus). As to the kind of experiment: Inhibition of the induction of ornithine decarboxylase in mouse epidermis by the tumor promoter 12-O-tetradecanoylphorbol-13-acetate (ODC) at dose 17 nmol * p<0.01.
For assay [26] the target is unchanged. As to the kind of experiment: Inhibition of the induction of ornithine decarboxylase in mouse epidermis by the tumor promoter 12-O-tetradecanoylphorbol-13-acetate (ODC) at dose 1.7 nmol * Inhibition not significant.
Assay [27] deals with Cricetinae gen. sp. As to the kind of experiment: Activity of compound the was expressed as ratio of active hamster tracheal organ cultures(TOC) to the total cultures at 10e-8 M concentration; 1/5. It counts as functional, Cricetulus griseus, Trachea. The method, boiled down:
as §1

Assay [28] deals with Cricetinae gen. sp. As to the kind of experiment: Activity of compound the was expressed as ratio of active hamster tracheal organ cultures(TOC) to the total cultures at 10e-9 M concentration; 1/5. It counts as functional, Cricetulus griseus, Trachea. The essentials: as §1

One may read the inhibition as the relative decrease from the control value, in per cent.

`CC1=C(/C=C/C(C)=C/C=C/c2ccc(C(=O)O)cc2)C(C)(C)CCC1` [PELRETIN]: the Activity in assay [1] came to 3%; in assay [2], 57%; in assay [4] it was 6%. Moreover, the ED50 in assay [3] turned out to be 4e-10. Moreover, the inhibition in assay [5] is 33%; in assay [6], 56%.
`C/C(=C\c1ccc(C(=O)O)cc1)c1ccc2c(c1)C(C)(C)CCO2`: the Activity came to 4% in assay [7]; 7% in [8]; 100% in assay [9]; 38% in assay [10]; 53% in assay [11]. In assay [3], the ED50 stood at 2e-10. Also, the Decrease in assay [12] is listed as 94%; in assay [13], 75%. The inhibition in assay [5] worked out at 42%; in assay [6] it was 81%. Moreover, the Mortality range amounted to 14 days in assay [14], 15 days in assay [15] and 10 days in [16]. Moreover, the “Survivors at day 8” value is given as 100% in [17]; 100% in assay [18]; 100% in assay [19]; 100% in assay [20]; 70% in [21]. Also, the “Survivors at day 15” value was found to be 100% in assay [17], 90% in assay [18], 50% in [19] and 0% in assay [21].
As to `CCOC(=O)c1ccc(/C=C/c2ccc3c(c2)C2CCC3C2)cc1` (configuration not stated), the Activity in assay [22] worked out at 1%; in [23], 4%; in [24] it was 43%. In addition, the ED50 in [3] is on record as 3e-09. Further, the inhibition amounted to 39% in [25] and 15% in [26].
For `CC1=C(/C=C/c2ccc(/C(C)=C/C(=O)O)cc2)C(C)(C)CCC1`, the Activity in assay [27] and in assay [28] was 1% each time. The ED50 in assay [3] is more than 1e-08.

Source of the values: ChEMBL document CHEMBL1122522, “Conformationally restricted retinoids” (1984).
